NF-kB neuron act: raises NF-kB expression in human neuronal cells; fold change at 12.5 µM; NF-kB reporter expression; hits give high values; AID 1239; 190,000 compounds, 1.6% hits; in the data active means fold change above about 3.3
STAT1 act: activators of IFN-gamma induced STAT1 signaling; NIH 3T3 STAT1-luciferase reporter, luminescence; 100% = IFN-gamma alone, no compound; activation (% of control), % at 5.5 µM; 200,000 compounds, 2.6% hits;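 active means activation above the screen-wide mean activation plus 3 SD, cut at about 130% in these data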;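 further: raw ratio to IFN-gamma control signal so 100% means no change and 0% no light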
STAT1 inh: STAT1 signaling inhibition. NIH 3T3 STAT1-luciferase reporter, IFN-gamma, luminescence. inhibition, % at 5.5 µM. 200,000 compounds, 0.35% hits. AID 920;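 active means inhibition above a set limit, the mean inhibition across all tested compounds plus 3 SD, cut at about 34% in these data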;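 further: 0% = IFN-gamma with DMSO and 100% = IFN-gamma with 300 µM nifuroxazide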
STAT3 act: STAT3 signaling activation; U3A cells, IL-6 STAT3-luciferase reporter, luminescence; 100% = signal with IL-6 EC80 alone; activation (% of control), % at 5.6 µM; 190,000 compounds, 0.91% hits;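 active means activation above the screen-wide mean of compound activation plus 3 SD, cut at about 130% in these data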;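 further: 0% = background luminescence of wells with medium and substrate only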
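Material: STAT3-luciferase reporter U3A cells; Probe or stimulus: IL-6 (33 ng/mL); Incubation: compound pre-incubation 1 h before IL-6, then 6 h stimulation at 37 °C; Technique: luminescence from STAT3-driven luciferase reporter; Evaluation: % activation versus median of IL-6-stimulated wells; Controls: IL-6-only high control.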
APP 5'UTR act: activates APP 5'UTR luciferase reporter | 190,000 compounds, 1% hits | SH-SY5Y APP 5'UTR luciferase reporter, luminescence; zero percent = DMSO vehicle wells | AID 1276 | activation, % at 2 µM;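 active means activation above a set limit, based on mean plus 3 SD of controls, cut at about 140% in these data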
Pf gamet viab: kills late stage P. falciparum gametocytes | P. falciparum stage V gametocytes, ATP luminescence, 24 h | inhibition, % at 10.9 µM | 150,000 compounds, 0.065% hits;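 active means inhibition above the mean plus 3 SD of compounds within the control limits, set per campaign, cut at about 38% in these data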;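 further: 0% = DMSO wells and 100% = medium only without gametocytes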
Starred values were filed as active, the others as inactive; . = no result given. Hits are enriched below; roughly 3.9% of the tested compounds scored in any of these assays.

SMILES	NF-kB neuron act	STAT1 act	STAT1 inh	STAT3 act	APP 5'UTR act	Pf gamet viab
Cc1ccc(S(=O)(=O)c2cnc(-c3ccccc3)nc2N2CCCCC2)cc1	0.87	104.1	-6.7	103.3	-16.5	-19.7
C/C(N)=C(/C#N)C(=O)CSc1nnc(-c2ccc(OC(F)F)cc2)o1	4.79*	147.5*	-52.4	117.2	113.2	.
COc1cccc(C(=O)Nc2ccccc2N2CCCC2)c1	1.15	95.3	1.0	90.4	-12.5	12.5
CC1=C/C(=N\OS(=O)(=O)c2ccccc2)C(C(C)C)=CC1=O	5.89*	99.3	0.8	93.7	-95.7	.
COc1ccc(C(=O)c2ccccc2)c2c(O)ccc(C(=O)c3ccccc3)c12	1	89.9	9.0	46.0	-9.4	.
CN1C(=O)NC(c2cccc(O)c2)C(C(=O)c2cccs2)C1(O)C(F)(F)F (stereo not given)	1.76	99.0	1.1	96.4	135.2*	.
O=C(NCc1ccc(-n2cccc2)cc1)c1cccc(F)c1	1.12	103.0	-4.5	100.3	11.7	11.8
O=c1c2c(-c3cccs3)csc2ncn1-n1cccc1	0.77	105.5	-6.1	135.6*	20.1	.
CCCCCOc1ccc(NC(=O)CSc2cccc3cccnc23)cc1	0.91	102.6	-2.9	99.2	-2.3	-18.3
COCCn1c(C)cc(C(=O)COC(=O)c2ccc(NC(=O)CC#N)cc2)c1C	1.1	133.8*	-36.5	106.4	148.7*	30.1
COC(=O)C1=C(COc2ccc(C=O)cc2OC)NC(=O)NC1c1cc(C)ccc1C (stereo not given)	1.15	95.0	7.6	94.3	-2.2	-4.3
COCC(C)n1c(SCC(=O)c2cc(C)n(C)c2C)nc2ccccc2c1=O (stereo not given)	1.04	84.8	13.7	99.0	6.8	.
COc1cc(C2c3c(oc4ccccc4c3=O)C(=O)N2c2nccs2)ccc1O (stereo not given)	.	.	.	.	.	-48.3
Oc1csc(Cc2nc(-c3ccc4ccccc4c3)cs2)n1	1.94	128.9*	-32.2	163.3*	28.6	.
CCOc1ccc2c(c1)OC(c1ccc(C)cc1)(C(F)(F)F)NC2=O (stereo not given)	4.25*	104.6	-5.2	116.7	-94.7	7.0
O=S(=O)(c1cccs1)N1CCN(Cc2nc3ccccc3s2)CC1	0.96	88.1	12.9	123.9	5.4	13.9
O=C1Nc2ccccc2/C1=C/C(=O)c1cccs1	2.16	99.4	0.6	134.3*	-15.7	-27.9
COc1ccc(COC(=O)Nc2cn(C)nc2C(F)(F)F)cc1	0.79	108.8	-9.3	93.7	-4.0	19.9
C/C(N)=C(/C#N)C(=O)CSc1nc2ccc(C)cc2[nH]1	4.31*	150.4*	-51.9	118.2	140.8*	.
O=C(Nc1ccccc1N1CCOCC1)c1ccc(Cl)nc1	1.08	103.0	-3.6	118.0	-6.8	30.4
CCOC(=O)c1nn(-c2ccc(Cl)cc2)cc1O	.	.	.	.	.	12.1
Cc1oc(-c2ccc3c(c2)OCCO3)cc1C(=O)O	2.52	92.5	9.3	50.3	25.4	.
Oc1c(/C=C/C=C/C=Nc2ccccc2)sc(=S)n1Cc1ccccc1	.	.	.	.	.	11.4
CCCSc1nnc(Nc2ccccc2C)s1	2.15	129.4*	-32.2	92.8	49.6	7.7
C(=N\Nc1ncnc2ccccc12)/c1ccccc1	6*	131.6*	-33.4	81.9	63.0	-17.5
SMILES	NF-kB neuron act	STAT1 act	STAT1 inh	STAT3 act	APP 5'UTR act	Pf gamet viab
CSCCC(=O)NC1CCCN(CCc2ccccc2)C1 (stereo not given)	.	.	.	.	.	3.3
CCOc1ccc(N/C=C/C(=O)c2ccccc2)c([N+](=O)[O-])c1	1.01	87.2	14.0	28.0	156.7*	-1.4
O=C(CCc1nc2ccccc2s1)NC1CCOC1=O (stereo not given)	.	.	.	.	.	16.6
COc1cc(CCC(=O)Nc2ccc(S(=O)(=O)NC3=NCCCCC3)cc2)cc(OC)c1OC	1.03	99.4	1.4	94.4	8.3	-2.4
O=C(Nc1ccc(Cl)c(Cl)c1)c1ccccc1	.	.	.	.	.	-9.5
CC(C)c1nnc(NC(=O)c2cccc(NC(=O)C(F)(F)F)c2)s1	1	138.3*	-45.0	103.5	65.1	8.1
C/C(=N\Nc1cccc(C(=O)O)c1)c1ccc(Cl)s1	2.1	134.8*	-37.3	97.8	85.6	20.4
O=C(Nc1cc(C(F)(F)F)cc(C(F)(F)F)c1)c1ccc(Cn2cc(C(F)(F)F)ccc2=O)cc1	0.85	99.1	1.0	95.6	14.7	-0.7
COc1ccc(C(=O)c2cc3cccc(OC)c3o2)cc1	4.18*	150.5*	-58.9	86.5	98.8	4.2
CC(C)(C)OC(=O)n1cc(CCO)c2ccccc21	.	.	.	.	.	-10.8
COc1ccc(/C=C/C(=O)N2CCOCC2)cc1OC	.	.	.	.	.	1.8
Cn1ccnc1SCc1cn2cc(Br)ccc2n1	2.27	116.7	-18.4	68.5	163.9*	.
COc1cccc(-c2nc(-c3ccccn3)no2)c1OC	1.69	136.2*	-34.5	90.1	87.8	.
O=C(CCn1cccc(C(F)(F)F)c1=O)Nc1cccc(C(F)(F)F)c1	.	.	.	.	.	4.7
CC1CCCC(N2CCN(C(=O)c3ccc([N+](=O)[O-])cc3)CC2)C1 (stereo not given)	.	.	.	.	.	-3.0
CC1=CC(=O)c2ccccc2C1=O	0.87	106.0	-6.6	118.1	21.7	.
COCCn1c(C)cc(C(=O)COC(=O)c2ccccc2Br)c1C	0.38	21.3	85.9*	27.4	29.9	15.9
CC(C)OC(=O)c1cccc(-c2ccc(C=O)o2)c1	2.05	114.4	-16.2	100.9	23.5	11.7
CC(C)OC(=O)c1sc2nc(-c3ccccc3)ccc2c1N	0.79	111.8	-13.1	56.2	168.3*	.
Cc1ccc(-c2nnn(CC(=O)N3CCCCC3)n2)cc1	.	.	.	.	.	13.2
Cc1cc(SCC(=O)c2ccccc2)n2ncc(-c3ccccc3)c2n1	.	.	.	.	.	-4.1
Cn1c(=NC(=O)c2ccccc2[N+](=O)[O-])sc2cccc(F)c21	.	.	.	.	.	3.9
COc1ccc(NC(=O)Nc2cc(C)ccn2)cc1	.	.	.	.	.	-2.2
CC(/C=C/c1ccccc1F)=N\NC(=O)c1ccccc1	2.7	133.2*	-37.8	91.8	79.6	.
O=C(Nc1ncc(Cc2ccc(SC(F)F)cc2)s1)c1ccccc1	3.58*	120.4	-22.4	101.8	-86.2	-9.4
SMILES	NF-kB neuron act	STAT1 act	STAT1 inh	STAT3 act	APP 5'UTR act	Pf gamet viab
Cc1ccc(Cc2cnc(NC(=O)C3CCCO3)s2)cc1 (stereo not given)	4.51*	134.6*	-38.7	102.3	145.2*	8.7
Cn1c(-c2cc3ccccc3oc2=O)nc2ccccc21	.	.	.	.	.	19.2
O=C(CSc1nnc(-c2cccs2)o1)c1cccs1	2.77	140.9*	-44.6	102.5	100.4	-10.6
O=C(CCc1ccccc1)NC(=S)NCc1ccco1	.	102.7	-2.5	106.8	3.8	-1.2
Cc1cccc(/C=C(\C(=O)C(=O)O)c2ccc3ccccc3n2)c1	1.02	147.9*	-53.4	123.6	25.1	-2.7
Cc1ccc2nc(-c3ccc(NC(=O)COC(=O)c4ccco4)cc3)sc2c1	4.29*	140.8*	-44.8	56.2	148.1*	-8.3

Compound activity as filed in PubChem.
